Measured values from ChEMBL document CHEMBL3352791, “Thioaryl naphthylmethanone oxime ether analogs as novel anticancer agents” (J Med Chem, 2014).
Active and inactive are the calls of the source. The calls are words filed in the database; no cut-off is given here.

Key:
MDA-MB-231 [1] = assay: Antiproliferative activity against human […] cells assessed as growth recovery treated up to 5 uM for 24 hrs followed by maintained in drug free medium for 72 hrs by MTT assay; type: functional
[2] = Antiproliferative activity against mouse NIH/3T3 cells after 24 hrs by MTT assay; type: functional, cell-based; conditions: NIH3T3, 24 h
How it was run: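 MTT viability: cells seeded at 1×10^4 per well in DMEM with 10% FBS, left to adhere overnight, then serum-starved 4 h. Compounds were given at a range of doses, with 0.1% DMSO vehicle as control. EC50 was taken from dose-response curves spanning 100nM-50µM. Data are mean ± SEM from at least three independent experiments.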

Ishikawa = assay: Antiproliferative activity against human ER-positive Ishikawa cells after 24 hrs by MTT assay; type: functional, cell-based; conditions: ishikawa
MCF7 [3] = assay: Cell cycle arrest in human […] MCF7 cells assessed as accumulation at S phase at 5 uM by propidium iodide staining by FACS analysis (reference value: 24.76%); type: functional
MDA-MB-231 [4] = assay: Cell cycle arrest in human […] cells assessed as accumulation at subG1 phase at 5 uM by propidium iodide staining by FACS analysis (reference value: 0.3%); type: functional
MCF7 [5] = assay: Cell cycle arrest in human […] cells assessed as accumulation at subG1 phase at 5 uM by propidium iodide staining by FACS analysis (reference value: 0.1%); type: functional
[6] = biological target: T1, Signal transducer and activator of transcription 1-alpha/beta (Homo sapiens) (UniProt P42224); assay: Inhibition of EGF-induced STAT1 phosphorylation in human MCF7 cells at 1 uM by ELISA; type: cell-based
T1 sequence (whole entry): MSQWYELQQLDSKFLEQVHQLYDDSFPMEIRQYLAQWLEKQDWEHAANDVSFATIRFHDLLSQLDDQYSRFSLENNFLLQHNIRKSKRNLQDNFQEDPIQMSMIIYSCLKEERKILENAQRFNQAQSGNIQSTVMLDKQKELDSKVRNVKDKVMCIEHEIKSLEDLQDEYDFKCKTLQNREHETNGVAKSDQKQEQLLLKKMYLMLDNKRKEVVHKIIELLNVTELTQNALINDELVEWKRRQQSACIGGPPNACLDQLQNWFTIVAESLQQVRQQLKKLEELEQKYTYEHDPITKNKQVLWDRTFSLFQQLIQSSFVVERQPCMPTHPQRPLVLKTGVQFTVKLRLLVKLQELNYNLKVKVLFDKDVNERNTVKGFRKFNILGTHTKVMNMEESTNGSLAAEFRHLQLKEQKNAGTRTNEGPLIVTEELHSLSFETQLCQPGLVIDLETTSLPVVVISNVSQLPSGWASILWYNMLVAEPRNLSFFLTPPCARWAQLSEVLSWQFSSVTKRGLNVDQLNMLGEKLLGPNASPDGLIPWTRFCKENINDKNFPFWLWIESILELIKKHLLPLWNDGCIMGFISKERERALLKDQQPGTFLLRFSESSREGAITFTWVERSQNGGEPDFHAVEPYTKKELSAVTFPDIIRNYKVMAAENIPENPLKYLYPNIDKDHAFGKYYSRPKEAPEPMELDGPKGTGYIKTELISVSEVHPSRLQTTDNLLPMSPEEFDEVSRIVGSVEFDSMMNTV

MDA-MB-231 [7] = assay: Cytotoxicity against human MDA-MB-231 cells assessed as cell viability at 5 uM by MTT assay in presence of 100 ng/ml cholera toxin for 16 hrs; type: functional, cell-based
[8] = biological target: Focal adhesion kinase 1 (Homo sapiens) (UniProt Q05397); assay: Inhibition of EGF-induced FAK phosphorylation at Tyr397 in human MDA-MB-231 cells at 1 uM by ELISA; type: cell-based
MDA-MB-231 [9] = assay: Inhibition of EGF expression in human MDA-MB-231 cells at 5 uM by ELISA; type: functional, cell-based
[10] = biological target: Signal transducer and activator of transcription 3 (Homo sapiens) (UniProt P40763); assay: Inhibition of basal level STAT3 phosphorylation in human MDA-MB-231 cells at 1 uM by ELISA; type: cell-based
MDA-MB-231 [11] = assay: Antiinvasion activity in human MDA-MB-231 cells assessed as inhibition of EGF-induced cell invaded to matrigel coated invasion chamber at 1 uM after 24 hrs by Transwell invasion assay; type: functional, cell-based
How it was run: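 Transwell matrigel invasion (8 µm pore): cells at 1x10^5 cells/mL in 2% FBS medium in upper chamber; lower chamber medium with 1µM compound and EGF 100ng/ml; 24 h. Invaded cells on filter underside fixed, crystal-violet stained, counted in six random fields at 20×, dye dissolved in 0.1% SDS read at 540nm; triplicate chambers.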

DLD-1 = assay: Antitumor activity against human DLD1 cells assessed as reduction in CD133 positive in colon cancer stem cells after 24 hrs by flow cytometry; type: functional, cell-based
MDA-MB-231 [12] = assay: Inhibition of mammosphere formation in human MDA-MB-231 cells at 5 to 20 uM after 8 days; type: functional, cell-based
How it was run: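 Single cells were plated in ultralow-attachment plates at 100,000 viable cells/ml for primary culture and 5,000 cells/ml for passages. Spheres formed over 7–10 days in serum-free MEBM containing compound, with salinomycin as comparator. Primary spheres were trypsin-dissociated for serial passage. Sphere number was counted manually and verified by two independent observers blinded to treatment.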

[13] = system: Mast/stem cell growth factor receptor Kit (Homo sapiens), P10721 [D816V]; assay: Inhibition of cKit D816V mutant (unknown origin) at 10 uM
How it was run: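 Cell-free kinase profiling was run as a standard 33P-ATP-based in vitro kinase assay.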

MDA-MB-231 [14] = assay: Induction of apoptosis in human […] cells assessed as caspase 8 activation at 2.5 to 7.5 uM by Caspase-Glo assay; type: functional, cell-based
How it was run: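 Caspase-8, -9 and -3 activities measured with Caspase-Glo 8, 9 and 3 kits; mean ± SEM from three independent experiments.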

MDA-MB-231 [15] = assay: Antiproliferative activity against human […] cells at 2.5 to 7.5 uM by annexin V-FITC/propidium iodide staining-based flow cytometric analysis; type: functional, cell-based
MCF7 [16] = assay: Cytotoxicity against human […] cells assessed as cell viability at 5 uM by MTT assay in presence of z-LEHD-FMK caspase-9 inhibitor; type: functional, cell-based
How it was run: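 Cells seeded 1×10^4/well in DMEM with 10% FBS, adhered overnight, serum-starved 4 h; pre-incubated 2 h with Z-IETD-FMK or Z-LEHD-FMK (10µM each), then 5μM compound for a further 24 h; viability by MTT.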

[17] = biological target: Insulin receptor (Homo sapiens) (UniProt P06213); assay: Inhibition of IR (unknown origin) at 10 uM
[18] = biological target: Signal transducer and activator of transcription 3 (Homo sapiens) (UniProt P40763); assay: Inhibition of EGF-induced STAT3 phosphorylation in human MDA-MB-231 cells at 1 uM by ELISA; type: cell-based
MCF7 [19] = assay: Induction of apoptosis in human […] cells assessed as increase in Bax to Bcl2 ratio at 5 uM after 24 hrs by immunoblotting analysis; type: functional, cell-based
How it was run: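 Immunoblot of Bax and Bcl-2 in cell lysates, loading normalized to actin; mean ± SEM, three independent experiments.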

MCF7 [20] = assay: Antiproliferative activity against human […] cells assessed as absence of growth recovery treated > 5 uM for 24 hrs followed by maintained in drug free medium for 72 hrs by MTT assay; type: functional, cell-based

Sequence of Signal transducer and activator of transcription 3 (Homo sapiens) (P40763 whole entry): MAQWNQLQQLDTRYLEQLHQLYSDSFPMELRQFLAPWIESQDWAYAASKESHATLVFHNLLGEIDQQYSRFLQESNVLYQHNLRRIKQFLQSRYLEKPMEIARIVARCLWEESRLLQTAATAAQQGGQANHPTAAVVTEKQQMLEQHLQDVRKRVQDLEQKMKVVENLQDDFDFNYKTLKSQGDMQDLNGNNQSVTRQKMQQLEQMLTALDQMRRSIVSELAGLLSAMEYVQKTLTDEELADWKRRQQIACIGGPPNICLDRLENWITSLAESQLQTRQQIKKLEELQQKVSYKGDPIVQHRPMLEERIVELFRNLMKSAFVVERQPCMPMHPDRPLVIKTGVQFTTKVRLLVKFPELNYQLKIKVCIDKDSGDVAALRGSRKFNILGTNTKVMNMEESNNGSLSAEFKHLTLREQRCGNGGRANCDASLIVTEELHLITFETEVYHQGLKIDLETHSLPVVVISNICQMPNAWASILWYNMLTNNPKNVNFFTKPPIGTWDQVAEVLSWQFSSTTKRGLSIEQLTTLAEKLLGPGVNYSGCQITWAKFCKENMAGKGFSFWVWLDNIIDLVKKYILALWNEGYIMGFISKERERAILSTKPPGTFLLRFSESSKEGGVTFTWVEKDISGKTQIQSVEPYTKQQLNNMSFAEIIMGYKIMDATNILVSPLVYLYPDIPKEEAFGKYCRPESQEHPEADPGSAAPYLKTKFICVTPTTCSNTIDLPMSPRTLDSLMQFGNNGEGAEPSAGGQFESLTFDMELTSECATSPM
Sequence of Focal adhesion kinase 1 (Homo sapiens) (Q05397 2-1052 limits assumed): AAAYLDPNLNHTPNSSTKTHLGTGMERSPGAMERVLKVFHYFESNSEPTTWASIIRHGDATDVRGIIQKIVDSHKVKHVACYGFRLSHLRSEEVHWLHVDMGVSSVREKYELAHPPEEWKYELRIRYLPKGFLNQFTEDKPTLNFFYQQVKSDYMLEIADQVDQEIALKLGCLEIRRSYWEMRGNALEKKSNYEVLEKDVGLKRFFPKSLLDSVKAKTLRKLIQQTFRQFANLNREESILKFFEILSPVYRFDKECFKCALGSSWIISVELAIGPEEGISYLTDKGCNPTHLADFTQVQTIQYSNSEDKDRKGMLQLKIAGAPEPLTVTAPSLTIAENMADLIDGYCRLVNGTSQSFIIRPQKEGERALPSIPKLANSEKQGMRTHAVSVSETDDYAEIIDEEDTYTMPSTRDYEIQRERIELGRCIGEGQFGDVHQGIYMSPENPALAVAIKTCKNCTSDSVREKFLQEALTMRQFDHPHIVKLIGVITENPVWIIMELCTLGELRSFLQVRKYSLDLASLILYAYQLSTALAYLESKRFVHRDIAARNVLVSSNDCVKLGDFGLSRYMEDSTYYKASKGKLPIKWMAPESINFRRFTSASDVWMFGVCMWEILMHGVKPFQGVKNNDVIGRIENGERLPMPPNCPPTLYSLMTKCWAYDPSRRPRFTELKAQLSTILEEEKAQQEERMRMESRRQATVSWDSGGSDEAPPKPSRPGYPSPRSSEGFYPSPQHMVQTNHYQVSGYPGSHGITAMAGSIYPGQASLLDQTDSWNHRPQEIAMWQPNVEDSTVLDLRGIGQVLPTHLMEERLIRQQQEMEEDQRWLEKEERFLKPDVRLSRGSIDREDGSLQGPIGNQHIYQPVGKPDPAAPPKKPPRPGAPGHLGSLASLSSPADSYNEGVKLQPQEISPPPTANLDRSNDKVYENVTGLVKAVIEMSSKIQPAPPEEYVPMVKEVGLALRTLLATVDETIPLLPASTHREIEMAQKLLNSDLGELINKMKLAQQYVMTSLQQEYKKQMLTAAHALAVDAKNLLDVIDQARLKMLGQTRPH
Sequence of Insulin receptor (Homo sapiens) (P06213 28-758 limits assumed): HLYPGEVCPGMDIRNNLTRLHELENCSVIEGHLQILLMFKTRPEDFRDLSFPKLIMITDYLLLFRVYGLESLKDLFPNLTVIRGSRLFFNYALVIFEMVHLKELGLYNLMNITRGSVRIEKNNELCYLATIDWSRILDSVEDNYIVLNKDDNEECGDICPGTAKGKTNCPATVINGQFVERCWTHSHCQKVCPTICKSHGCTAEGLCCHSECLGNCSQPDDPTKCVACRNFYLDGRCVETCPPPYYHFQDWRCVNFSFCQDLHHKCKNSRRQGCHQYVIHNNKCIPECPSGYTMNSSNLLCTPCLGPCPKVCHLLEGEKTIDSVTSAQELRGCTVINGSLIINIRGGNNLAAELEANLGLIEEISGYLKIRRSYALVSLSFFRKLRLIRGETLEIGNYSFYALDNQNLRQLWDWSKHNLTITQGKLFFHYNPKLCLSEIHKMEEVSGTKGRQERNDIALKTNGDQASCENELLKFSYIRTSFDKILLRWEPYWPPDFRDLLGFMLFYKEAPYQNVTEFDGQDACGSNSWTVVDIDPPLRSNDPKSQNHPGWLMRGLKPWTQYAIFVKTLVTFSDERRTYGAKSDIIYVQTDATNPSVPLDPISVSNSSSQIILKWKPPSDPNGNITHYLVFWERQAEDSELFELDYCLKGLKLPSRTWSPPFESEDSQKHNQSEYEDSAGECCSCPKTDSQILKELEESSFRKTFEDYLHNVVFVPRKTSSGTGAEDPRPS
Sequence of Insulin receptor (Homo sapiens) (P06213 763-1382 limits assumed): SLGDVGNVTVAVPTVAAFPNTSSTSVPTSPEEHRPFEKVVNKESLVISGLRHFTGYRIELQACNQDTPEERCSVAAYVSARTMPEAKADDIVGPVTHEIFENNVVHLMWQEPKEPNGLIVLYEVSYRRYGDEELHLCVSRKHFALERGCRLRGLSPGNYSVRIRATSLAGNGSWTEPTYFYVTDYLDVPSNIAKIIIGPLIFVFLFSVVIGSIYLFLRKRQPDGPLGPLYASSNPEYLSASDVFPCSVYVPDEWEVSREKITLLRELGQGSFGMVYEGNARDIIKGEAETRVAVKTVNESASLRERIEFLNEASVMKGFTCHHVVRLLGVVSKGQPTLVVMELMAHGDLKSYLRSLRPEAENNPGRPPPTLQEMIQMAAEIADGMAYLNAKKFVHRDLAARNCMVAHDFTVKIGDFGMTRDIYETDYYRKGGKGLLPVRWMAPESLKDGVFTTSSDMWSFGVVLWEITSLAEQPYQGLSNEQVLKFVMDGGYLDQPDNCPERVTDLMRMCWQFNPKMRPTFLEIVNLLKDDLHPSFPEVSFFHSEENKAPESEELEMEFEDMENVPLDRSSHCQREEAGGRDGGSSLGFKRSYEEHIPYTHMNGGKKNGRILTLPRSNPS
Sequence of Mast/stem cell growth factor receptor Kit (Homo sapiens), P10721 [D816V] (P10721 whole entry D816V): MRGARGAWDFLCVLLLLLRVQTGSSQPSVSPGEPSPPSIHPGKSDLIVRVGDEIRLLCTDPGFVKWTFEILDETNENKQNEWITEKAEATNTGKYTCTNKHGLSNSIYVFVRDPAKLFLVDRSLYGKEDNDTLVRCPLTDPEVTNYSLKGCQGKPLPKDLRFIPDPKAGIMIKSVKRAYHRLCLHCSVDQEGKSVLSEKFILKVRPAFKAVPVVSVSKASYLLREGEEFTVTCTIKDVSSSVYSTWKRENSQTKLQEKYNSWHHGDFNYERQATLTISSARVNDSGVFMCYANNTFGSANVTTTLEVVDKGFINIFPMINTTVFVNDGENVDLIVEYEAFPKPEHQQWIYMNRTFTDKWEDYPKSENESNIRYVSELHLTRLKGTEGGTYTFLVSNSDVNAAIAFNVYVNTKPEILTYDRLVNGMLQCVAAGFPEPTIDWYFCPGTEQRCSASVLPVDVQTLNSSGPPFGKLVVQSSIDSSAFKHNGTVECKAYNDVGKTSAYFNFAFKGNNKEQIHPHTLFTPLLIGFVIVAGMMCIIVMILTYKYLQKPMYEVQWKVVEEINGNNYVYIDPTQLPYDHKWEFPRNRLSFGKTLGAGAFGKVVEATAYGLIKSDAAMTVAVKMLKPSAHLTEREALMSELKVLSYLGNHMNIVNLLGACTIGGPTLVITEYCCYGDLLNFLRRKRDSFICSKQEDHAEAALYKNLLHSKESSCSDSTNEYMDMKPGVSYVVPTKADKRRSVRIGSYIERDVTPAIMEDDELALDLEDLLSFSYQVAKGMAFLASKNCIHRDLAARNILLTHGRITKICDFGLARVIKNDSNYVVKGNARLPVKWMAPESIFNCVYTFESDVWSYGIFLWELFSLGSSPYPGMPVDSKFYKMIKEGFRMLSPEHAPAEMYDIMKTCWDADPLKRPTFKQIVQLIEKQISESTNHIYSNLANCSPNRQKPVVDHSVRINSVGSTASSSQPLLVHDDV

CCN(CC)CCO/N=C(\c1ccc(SC)cc1)c1cccc2ccccc12.O=C(O)C(=O)O
Activity (MDA-MB-231 [1]): 20%
IC50 [2]: > 20 µM
EC50 (Ishikawa): 12 µM
Activity (MCF7 [3]): 13.88%
Activity (MDA-MB-231 [4]): 0.9%
Activity (MCF7 [5]): 0.9%

CCN(CC)CCO/N=C(\c1ccc(SC)cc1)c1cccc2ccccc12
inhibition [6]: inactive
inhibition (MDA-MB-231 [7]): Active
inhibition [8]: Active
inhibition (MDA-MB-231 [9]): Active
inhibition [10]: inactive
inhibition (MDA-MB-231 [11]): Active
inhibition (DLD-1): Active
inhibition (MDA-MB-231 [12]): Active
inhibition [13]: inactive
Activity (MDA-MB-231 [14]): Active
Activity (MDA-MB-231 [15]): Active
Activity (MCF7 [16]): inactive
inhibition [17]: inactive
inhibition [18]: Active
Activity (MCF7 [19]): Active
Activity (MCF7 [20]): Active
